Tests used:
[1] = system: i.c. HIFko tumor derived cell suspension; experiment: ex vivo binding of individual phage to tumor-derived cell suspension; type: cell-based, mouse; conditions: cell suspension from tumor containing brain relative to normal brain
[2] = system: intracranial HIFko tumors; experiment: in vivo homing of intravenously injected phage; parameters: species or system mouse; conditions: intravenous injection; compared to control phage; mean of three experiments
In short: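 T7Select415-1 phage displaying the peptide were injected into the tail vein of mice bearing intracranial HIFko tumors and circulated 15 min. Tissues were excised and phage recovered and amplified in E. coli BLT5615. Non-recombinant control phage was injected into a separate mouse, and homing was expressed relative to it. Mean of three experiments, ±SEM.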

[3] = system: intracranial U87MG human glioma; experiment: in vivo homing of fluorescein-conjugated peptide, i.c. U87MG glioma; parameters: species or system mouse; conditions: fluorescein-conjugated peptide i.v., 60 min
In short: (§1)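 Athymic female Balb/c nu-nu mice (4–6 wk) with intracranial tumors, used 10–21 days after inoculation. Fluorescein-labelled peptide (100 µM, 100 µl/animal) was injected into the tail vein and circulated 60 min. Mice were perfused through the […] and tumors excised. Frozen sections (5–10 µm) were stained with rabbit anti-FITC, anti-PECAM-1 for vessels and DAPI, then examined by fluorescence microscopy.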

[4] = system: rat BT4C glioma xenografts; experiment: in vivo homing of fluorescein-conjugated peptide, BT4C glioma; parameters: species or system mouse; conditions: fluorescein-conjugated peptide i.v., 60 min
In short: as §1

[5] = system: orthotopic MDA-MB-231 human breast cancer xenografts; experiment: in vivo homing of fluorescein-conjugated peptide, MDA-MB-231 xenografts; parameters: species or system mouse; conditions: fluorescein-conjugated peptide i.v., 60 min
In short: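 Athymic female Balb/c nu-nu mice (4–6 wk) bearing xenografts received fluorescein-labelled peptide intravenously, circulated one hour. Frozen sections (5–10 µm) were stained with rabbit anti-FITC and anti-PECAM-1 antibodies, Alexa-conjugated secondaries and DAPI, then examined under a fluorescence microscope.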

[6] = system: subcutaneous tumors established from the HIFko cells; experiment: in vivo homing of fluorescein-conjugated peptide, subcutaneous HIFko tumors; parameters: species or system mouse; conditions: fluorescein-conjugated peptide i.v., 60 min
In short: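 Athymic female Balb/c nu-nu mice (4–6 wk) were grafted subcutaneously on the abdominal side with 5×10^6 HIFko cells. Fluorescein-labelled peptide was given intravenously and circulated one hour. Frozen tissue sections (5–10 µm) were stained with rabbit anti-FITC antibody, Alexa-conjugated secondary antibody and DAPI, then viewed by fluorescence microscopy.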

[7] = system: tumors derived from VEGF-expressing HIFko cells; experiment: in vivo homing of fluorescein-conjugated peptide, VEGF-expressing HIFko tumors; parameters: species or system mouse; conditions: fluorescein-conjugated peptide i.v., 60 min; i.c. tumors
In short: as §1

[8] = system: i.c. tumors derived from MDGI expressing U87MG cells; type: in vivo, mouse; conditions: MDGI expressing versus control U87MG tumors; fluorescein-conjugated peptide i.v.
[9] = system: intracranial HIFko tumors; experiment: treatment of intracranial HIFko tumor-bearing mice with targeted Cbl; type: in vivo, mouse
In short: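 Athymic female Balb/c nu-nu mice (4–6 wks) bearing intracranial HIFko tumours were randomised to groups of 4 from day 5 post-implantation. They received i.v. PBS, peptide–drug conjugate (5 mg/kg), or free drug at the same molar amount, every second day. Body weight was monitored, and mice were sacrificed once weight loss exceeded 10%.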

## CGLSGLGVA [phage 36]
[1]
  brain tumor to normal brain ratio of ex vivo phage binding: over 80
[2]
  accumulation in other organs (liver, kidney, lung, normal brain): negligible accumulation

## CSESGLGVA [phage 34]
[1]
  brain tumor to normal brain ratio of ex vivo phage binding: about 13

## H-ACGLSGLGVA-NH2 [CooP]
[3]
  homing to intracranial U87MG human glioma: homed
[4]
  homing to rat BT4C glioma xenografts: homed
[5]
  homing to MDA-MB-231 human breast cancer xenografts: No CooP peptide was detected
[6]
  homing to subcutaneous HIFko tumors: did not home
[7]
  homing to tumors derived from VEGF-expressing HIFko cells: did not home
[8]
  effect of MDGI-expression on peptide homing to i.c. U87MG tumors: substantially increased

## NH2-CGLSGLGVAGGMVRRFLVTLRIRRACGPPRVRVK(^εCbl)-CONH2 [CooP-CPP-Cbl]
[9]; 5 mg/kg i.v. every second day from d5
  signs of tumor burden: did not show any signs of tumor burden
[9]; 5 mg/kg i.v. every second day from d5, 4 mice/group
  body weight course: gained weight
[9]; 5 mg/kg i.v. every second day from d5, versus saline and free Cbl
  life span of the animals: prolonged the life span
[9]; 5 mg/kg i.v. every second day, four sections/animal
  size of the primary tumor versus control groups: no difference

Source: PMC4007056 (Molecular cancer therapeutics, 2014)
